The results in this text go back to ChEMBL document CHEMBL4837220, “Development of tricyclic N-benzyl-4-hydroxybutanamide derivatives as inhibitors of GABA transporters mGAT1-4 with anticonvulsant, antinociceptive, and antidepressant activity” (Eur J Med Chem, 2021).

The subject of data set [1] is Mus musculus. The experiment in a line: Antidepressant activity in CD-1 mouse assessed as reduction in immobility time at 30 mg/kg, ip measured for last 4 mins of 6 mins test by forced swim test. The class given is functional, organism-based. Summed up: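 Male CD-1 mice, dosed i.p. 60 min before test. Mice were placed singly in cylinders with 10 cm water at 23–25 °C. Immobility (passive floating) was scored during the final 4 min of a 6-min session. Analysis by one-way ANOVA with Dunnett versus vehicle.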

Another data set concerns HEK293. The experiment in a line: Cytotoxicity in human HEK293 cells assessed as reduction in cell viability at 1 uM incubated for 72 hrs by MTS assay. Type of data set: cell-based. The settings on record: hek293, 72 h. Put shortly: (§1)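 Cells (HEK-293 or HepG2) were seeded at 0.7×10^4 per well and grown at 37 °C, 5% CO₂. Compounds at 0.1–100 µM were added in quadruplicate for 72 h, with 1% DMSO in medium as control. Viability was read by MTS absorbance at 492 nm. Analysis by one-way ANOVA with Bonferroni.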
In general terms: Tetrazolium dyes change colour on reduction, which living cells bring about.

In data set [2] the test system is Mus musculus. The experiment in a line: Antinociceptive activity in Albino Swiss (CD-1) mouse model of formalin-induced paw edema assessed as reduction in duration of nocifensive response by measuring licking/biting time at 30 mg/kg, ip pre-treated for 30 mins followed by formalin-stimulation and measured up to 5 mins. Type of data set: functional, organism-based.

Data set [3] concerns the target T1, Sodium- and chloride-dependent GABA transporter 1 (Mus musculus, UniProt P31648). The data set can be described thus: Inhibition of mouse GAT1 expressed in human HEK293 cell line assessed as inhibition of [3H]GABA uptake measured after 40 mins by […]. Type of data set: cell-based.
The test system of data set [4] is Mus musculus. The data set can be described thus: Anticonvulsant activity in CD-1 mouse assessed as elevation of seizure threshold at 100 mg/kg, ip measured by electroconvulsive threshold test relative to control. Type of data set: functional.
Data set [5] in a line: Effect on locomotor activity in Albino Swiss (CD-1) mouse at 30 mg/kg, ip. The class given is ADME, organism-based. The settings on record: in vivo. Put shortly: (§2)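 Male CD-1 mice were habituated to activity cages for 15 min, then dosed i.p. 60 min before test. Light-beam crossings were counted over 30 min in 6-min bins (0–30 min). Analysis by repeated measures ANOVA with Bonferroni.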

Data set [6] in a line: Hepatotoxicity in human HepG2 cells at 50 uM incubated for 72 hrs by MTS assay. The settings on record: hepg2, 72 h. Type of data set: cell-based. Summed up: as §1
Data set [7] in a line: Hepatotoxicity in human HepG2 cells at 25 uM incubated for 72 hrs by MTS assay. The settings on record: hepg2, 72 h. The class given is cell-based. Put shortly: as §1
For another data set, the target named is T2, GABA transporter 2 (Mus musculus, UniProt P31651).
T2 sequence (P31651 whole entry): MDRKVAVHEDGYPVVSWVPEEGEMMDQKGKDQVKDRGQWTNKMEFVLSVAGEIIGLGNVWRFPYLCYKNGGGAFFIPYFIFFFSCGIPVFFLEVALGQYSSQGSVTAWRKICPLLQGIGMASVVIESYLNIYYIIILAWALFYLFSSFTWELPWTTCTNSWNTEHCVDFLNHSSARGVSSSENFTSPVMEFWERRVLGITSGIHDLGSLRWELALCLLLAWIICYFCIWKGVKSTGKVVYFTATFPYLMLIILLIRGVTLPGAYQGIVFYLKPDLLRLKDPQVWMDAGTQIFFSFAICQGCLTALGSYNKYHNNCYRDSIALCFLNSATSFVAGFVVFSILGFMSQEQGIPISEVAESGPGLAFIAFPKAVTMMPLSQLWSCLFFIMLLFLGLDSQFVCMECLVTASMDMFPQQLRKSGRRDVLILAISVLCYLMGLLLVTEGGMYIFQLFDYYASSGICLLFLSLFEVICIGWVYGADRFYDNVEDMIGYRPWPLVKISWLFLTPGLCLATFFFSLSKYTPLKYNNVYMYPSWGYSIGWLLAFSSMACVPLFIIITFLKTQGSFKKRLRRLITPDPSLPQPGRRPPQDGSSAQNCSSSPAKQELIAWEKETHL
The experiment in a line: Inhibition of mouse GAT2 expressed in human HEK293 cell line assessed as inhibition of [3H]GABA uptake measured after 40 mins by […]. Type of data set: cell-based.

In data set [8] the test system is Mus musculus. The experiment in a line: Antidepressant-like activity in C57BL/6J mouse assessed as decrease in immobility time at 30 mg/kg, ip measured during last 4 mins of 6 mins test by tail suspension test.
In data set [9] the test system is Mus musculus. The experiment in a line: Antinociceptive activity in Albino Swiss (CD-1) mouse model of formalin-induced paw edema at 30 mg/kg, ip pre-treated for 30 mins followed by formalin-stimulation and measured for 15 to 30 mins by formalin test.
Data set [10] is described as follows: Hepatotoxicity in human HepG2 cells at 100 uM incubated for 72 hrs by MTS assay. The class given is cell-based. The settings on record: hepg2, 72 h. Put shortly: as §1
Data set [11] concerns Mus musculus. The experiment in a line: Anxiolytic-like activity in Albino Swiss (CD-1) mouse assessed as increase in time spent in open arm at 30 mg/kg, ip measured for 5 mins by elevated plus maze test. Type of data set: functional, organism-based. Put shortly:
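Male CD-1 mice were dosed i.p. 60 min before test. Each was placed in the centre of the plus maze facing a closed arm and video-recorded for 5 min. Measures were time in open arms and % open-arm entries of all entries. Analysis by one-way ANOVA with Dunnett; n = 7–10.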

The subject of data set [12] is Mus musculus. The experiment in a line: Anticonvulsant activity in Albino Swiss (CD-1) mouse assessed as tonic seizures at 100 mg/kg, ip measured after 0.2 secs by maximal electroshock seizure test. The class given is functional. The settings on record: time 0.2 sec, 5.556e-05 h. Put shortly: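 Male CD-1 mice (18–22 g), dosed i.p. 60 min before test. A 25 mA, 0.2 s stimulus was given via auricular electrodes. Endpoint was tonic hind limb extension, expressed as % of mice with extension per group; n = 6.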

The test system of data set [13] is Mus musculus. The data set can be described thus: Anxiolytic-like activity in Albino Swiss (CD-1) mouse at 30 mg/kg, ip by four plate test. The class given is functional, organism-based. Summed up:
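Male CD-1 mice were dosed i.p. 60 min before test. After 15 s habituation on a four-plate floor, a 60 s test followed. Each plate-to-plate crossing triggered a 0.8 mA, 0.5 s shock. The number of punished crossings was counted. Analysis by one-way ANOVA with Dunnett.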

The test system of data set [14] is Mus musculus. The data set can be described thus: Anticonvulsant activity in Albino Swiss (CD-1) mouse model of pilocarpine-induced status epilepticus assessed as reduction in latency to occurrence of status epilepticus at 100 mg/kg, […]. The class given is functional, organism-based.
The next data set concerns the target T3, GABA transporter 4 (Mus musculus, UniProt P31650).
T3 sequence (P31650 whole entry): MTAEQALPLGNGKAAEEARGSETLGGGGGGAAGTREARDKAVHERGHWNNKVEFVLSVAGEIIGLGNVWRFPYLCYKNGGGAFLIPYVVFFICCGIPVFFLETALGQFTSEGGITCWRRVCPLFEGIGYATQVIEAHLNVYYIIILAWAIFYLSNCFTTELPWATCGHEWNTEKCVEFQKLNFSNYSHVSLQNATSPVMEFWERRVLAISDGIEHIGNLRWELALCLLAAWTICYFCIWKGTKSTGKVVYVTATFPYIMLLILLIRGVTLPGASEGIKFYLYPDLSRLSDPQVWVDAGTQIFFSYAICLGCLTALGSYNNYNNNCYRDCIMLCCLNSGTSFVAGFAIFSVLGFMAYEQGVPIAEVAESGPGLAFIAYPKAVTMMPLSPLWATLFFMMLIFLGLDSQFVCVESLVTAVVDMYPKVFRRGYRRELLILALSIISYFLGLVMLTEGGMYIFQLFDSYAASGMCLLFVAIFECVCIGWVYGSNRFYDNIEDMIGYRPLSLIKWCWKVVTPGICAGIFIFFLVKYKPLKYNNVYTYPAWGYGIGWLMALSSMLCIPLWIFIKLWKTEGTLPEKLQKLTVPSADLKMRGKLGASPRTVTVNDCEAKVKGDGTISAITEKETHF
The data set can be described thus: Inhibition of mouse GAT4 expressed in human HEK293 cell line assessed as inhibition of [3H]GABA uptake measured after 40 mins by […]. The class given is cell-based.

The target in data set [15] is Sodium- and chloride-dependent GABA transporter 1 (Mus musculus) (UniProt P31648). The experiment in a line: Residual NO711 binding to mouse GAT1 expressed in human HEK293 cell line at 100 uM by MS binding assay relative to control.
Data set [16] concerns the target T1, Sodium- and chloride-dependent GABA transporter 1. The experiment in a line: Inhibition of NO711 binding to mouse GAT1 expressed in human HEK293 cell line by MS binding assay.
Data set [17] deals with Mus musculus. The data set can be described thus: Antidepressant activity in Albino Swiss (CD-1) mouse assessed as reduction in immobility time at 30 mg/kg, ip measured for last 4 mins of 6 mins test by forced swim test relative to control. The class given is functional. Further details: scale not given: the % may be the effect or the level left.
In data set [18] the test system is Mus musculus. The experiment in a line: Antidepressant activity in Albino Swiss (CD-1) mouse assessed as reduction in immobility time at 8 mg/kg, ip measured for last 4 mins of 6 mins test by forced swim test relative to control. The class given is functional. Further details: scale not given: the % may be the effect or the level left.
A short description of data set [19]: Effect on locomotor activity in Albino Swiss (CD-1) mouse at 30 mg/kg, ip after 24 to 30 mins. The note with it: in vivo, time 24-30 min. Type of data set: ADME, organism-based. Summed up:
as §2

The subject of data set [20] is Mus musculus. The data set can be described thus: Anticonvulsive activity in Albino Swiss (CD-1) mouse assessed as protection against pentylenetetrazole-induced seizure at 100 mg/kg, ip administered 60 mins prior to pentylenetetrazole challenge and measured for 30 mins. Type of data set: functional, organism-based. Put shortly: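 Male CD-1 mice were given test compound or vehicle i.p. and 60 min later PTZ 100 mg/kg s.c. Mice were observed singly for 30 min, recording latency to first seizure episode and number of seizure episodes. Analysis by one-way ANOVA with Dunnett; n = 10–12.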

Calls of active or inactive are those of the source.

As usually defined, the IC50 is the concentration that gives 50% inhibition. As usually defined, the residual activity is the signal under treatment as a percentage of the control signal. As a reminder, the pKi is the negative decadic logarithm of the Ki, by convention in mol/L.

Regarding `Cc1ccc(CNC(=O)C(CCO)N(C)CCC=C2c3ccccc3CCc3ccccc32)cc1` (centres undefined), the result in the data set with Mus musculus [1], in the data set on Mus musculus [2], in the data set on Mus musculus [8], in the data set with Mus musculus [9] and in the data set with Mus musculus [14] was Active. The Activity entry is recorded as “Non-Toxic” in the data set with HEK293; 90% in the data set on Mus musculus [4]; “Non-Toxic” in data set [5]; “Toxic” in data set [6]; “Non-Toxic” in data set [7]; “Toxic” in data set [10]. For the same molecule, in the data set on Mus musculus [12], the Activity is recorded as 83%. Besides, the IC50 was 14.1 µM in data set [3], 4.57 µM at GABA transporter 2 and 10.7 µM on GABA transporter 4. The outcome with Mus musculus [11] and with Mus musculus [13] was inactive. In data set [15], this molecule came in with a residual activity of 53%.

The molecule `Cc1ccsc1C(=CCCN1CCC[C@@H](C(=O)O)C1)c1sccc1C` [TIAGABINE] returned a pKi in data set [16] of 7.43. In addition, the Activity is recorded as 97.4% with Mus musculus [17] and 59% with Mus musculus [18].

`CN(CCC=C1c2ccccc2C=Cc2ccccc21)C(CCO)C(=O)NCc1ccccc1` (centres undefined): the Activity entry in the data set on HEK293 is “Non-Toxic”; in the data set on Mus musculus [4] it was 43%; in data set [6], “Toxic”; in [7] it was “Non-Toxic”; with Mus musculus [18], “Dose-Dependent Effect”; in [10], “Toxic”. For the same molecule, the Activity in the data set on Mus musculus [12] is reported as 83%; in [19] it was “Non-Toxic”. Further, the IC50 was 21.9 µM in data set [3], 15.5 µM at GABA transporter 2 and 9.55 µM at GABA transporter 4. In addition, the result in the data set with Mus musculus [8] and in the data set on Mus musculus [9] was Active. For the same molecule, the outcome in the data set on Mus musculus [11], in the data set on Mus musculus [13], in the data set with Mus musculus [14] and with Mus musculus [20] was inactive. Moreover, the residual activity in [15] was determined as 75%.
